TDP2 inh: human TDP2 enzyme inhibitors, primary screen, biochemical, epi absorbance, recombinant enzyme | 370,000 tested, 0.34% active | inhibition, % at 12.8 µM | Tyrosyl-DNA phosphodiesterase 2 (Homo sapiens), O95551 | T5PNP hydrolysis, p-nitrophenol absorbance 415 nm;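 active means inhibition above the mean of all tested compounds plus 3 SD, set per campaign, cut at about 25% in these data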;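 further: 0% = DMSO with enzyme and 100% = buffer with substrate but no TDP2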
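Assay system: Recombinant human TDP2 | Quantity: 120 nM TDP2 per well | Incubation: 2 h at 37 °C | Signal: Epi absorbance | Evaluation: Percent inhibition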
Apaf1 inhib: inhibitors of human Apaf-1 apoptosome, primary screen, biochemical, DEVD-Rh110 fluorescence, uHTS; Apoptotic protease-activating factor 1 (Homo sapiens), O14727; reconstituted apoptosome caspase-3 activity; 330,000 tested, 0.71% active; inhibition, % at 20 µM; active means inhibition of at least 40% at 20 µM;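 further: plate controls were DMSO wells for no effect and DEVD-CHO caspase inhibitor wells for full effect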
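Material: biochemical Apaf-1 apoptosome reconstitution. Medium: Hepes buffer, pH 7.5. Also added: cytochrome c activation, bis-DEVD rhodamine 110 substrate. Timing: 30 min compound preincubation, 50 min activation, room temperature. Measured by: rhodamine 110 fluorescence at Ex 480/Em 540 nm.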
GSTO1 counter: inhibitors of recombinant GSTO1, primary screen, counter-screen for RBBP9 inhibitor project, biochemical, fluorescence polarization. Glutathione S-transferase omega-1 (Homo sapiens), P78417. activity-based probe fluorescence polarization. inhibition, % at 5.96 µM. 300,000 tested, 1.1% active. AID 1974, 2009;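 active means inhibition above the campaign mean inhibition plus 3 SD, cut at about 35% in these data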;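 further: 0% = GSTO1-1 with DMSO and 100% = wells lacking GSTO1-1 enzyme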
CTSL1 counter: Fasciola hepatica cathepsin L1 inhibitors, primary screen, counter-screen for PFM18AAP inhibitor project, biochemical, QFRET, fluorogenic peptide substrate. recombinant F. hepatica cathepsin L1, Z-Leu-Arg-MCA fluorescence. 300,000 tested, 0.49% active. inhibition, % at 5.96 µM;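 active means inhibition above the mean of all tested compounds plus 3 SD, set per screening campaign, cut at about 17% in these data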;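 further: 0% = plate median of test compound wells and 100% = 1 µM Z-Phe-Ala-diazomethylketone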
PAD4 FP inh: human PAD4 inhibitors, primary screen, biochemical, fluorescence polarization, 1536-well format; Protein-arginine deiminase type-4 (Homo sapiens), Q9UM07; inhibition, % at 6.36 µM; 330,000 tested, 0.41% active; recombinant PAD4, RCA probe fluorescence polarization;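 active means percent inhibition above a cutoff equal to the mean of all tested compounds plus 3 SD, cut at about 15% in these data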;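 further: 0% = PAD4 with RCA probe and DMSO and 100% = probe without PAD4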
Target sequence (Q9UM07 whole entry, looked up): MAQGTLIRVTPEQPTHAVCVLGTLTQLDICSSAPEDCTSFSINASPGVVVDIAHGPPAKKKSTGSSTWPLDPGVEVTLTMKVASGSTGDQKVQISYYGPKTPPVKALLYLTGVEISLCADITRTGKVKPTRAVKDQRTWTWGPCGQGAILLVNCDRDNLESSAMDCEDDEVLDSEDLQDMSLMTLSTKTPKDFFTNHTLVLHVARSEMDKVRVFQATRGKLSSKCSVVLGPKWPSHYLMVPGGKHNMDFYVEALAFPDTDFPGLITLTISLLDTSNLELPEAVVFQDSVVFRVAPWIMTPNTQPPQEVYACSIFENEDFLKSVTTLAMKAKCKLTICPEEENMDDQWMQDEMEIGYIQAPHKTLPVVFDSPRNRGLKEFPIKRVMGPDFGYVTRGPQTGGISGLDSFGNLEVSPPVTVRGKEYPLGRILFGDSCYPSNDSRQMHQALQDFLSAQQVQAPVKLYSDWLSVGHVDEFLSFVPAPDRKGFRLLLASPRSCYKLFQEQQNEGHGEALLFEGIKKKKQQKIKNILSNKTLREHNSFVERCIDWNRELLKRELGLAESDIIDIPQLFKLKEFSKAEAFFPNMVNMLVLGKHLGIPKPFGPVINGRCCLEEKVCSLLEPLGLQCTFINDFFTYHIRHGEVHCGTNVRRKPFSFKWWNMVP
Apaf-1 inh conf2: Apaf-1 inhibitors, single-dose retest, confirmation, biochemical, fluorescence, DEVD-Rh110, 20 µM | inhibition, % at 20 µM | 1,800 tested, 25% active | shares compounds with Apaf1 inhib | reconstituted apoptosome, caspase-3 DEVD-Rh110 fluorescence;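 active means mean inhibition of at least 40% at 20 µM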;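 further: plate controls were DMSO wells for no effect and DEVD-CHO caspase inhibitor control wells for full effect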
Rh110 interf inh: Rh110 fluorescence interference by putative Apaf-1 inhibitors, confirmation, artefact control for Apaf-1 inhibitor project, biochemical, 20 µM. 1,800 tested, under 10 active. activation (fluorescence interference), % at 20 µM. AID 504615, 2011. quenched caspase reaction. shares compounds with Apaf1 inhib;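 active means signal rise of 40% or more at 20 µM, treated as a fluorescence artifact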
Apaf1 inh interf: fluorescence interference of Apaf-1 inhibitor hits, dose response, artefact control for Apaf-1 inhibitor project; IC50, µM; fluorescence interference counterscreen, Apaf-1 assay format; AID 588538, 2011; shares compounds with Apaf1 inhib; 460 tested, under 10 active; call rule not given here
Starred values were filed as active, the others as inactive; . = no result shown. Hits are enriched below; roughly 1.8% of the tested compounds scored in any of these assays.

SMILES | TDP2 inh | Apaf1 inhib | GSTO1 counter | CTSL1 counter | PAD4 FP inh | Apaf-1 inh conf2 | Rh110 interf inh | others
COc1ccc(NS(=O)(=O)c2ccc(C)c(NC(=O)CN3C(=O)NC4(CCCC4)C3=O)c2)cc1 | 3 | 82* | . | . | -1 | 58* | 2 | Apaf1 inh interf=>100
CCOC(=O)N(C)[C@H]1C[C@H]2c3cc(-c4ccccc4C)ccc3CCN2C[C@H]1[C@H](C)O | -2 | . | . | . | . | . | .
Cc1cc(C)c2nc(N(CCN(C)C)C(=O)c3ccc(S(=O)(=O)N(C)CC4CCCO4)cc3)sc2c1 (stereo not given) | 13 | 49* | 10 | 5 | 2 | 10 | 7
Cc1ccccc1NC(=O)CN1C(=O)CCSc2ccccc21 | -2 | . | . | . | . | . | .
COC(=O)[C@]12CCCCC=C1N(Cc1ccc(OC)cc1)C(=O)[C@@H]2CC(=O)NCc1ccc(OC)c(OC)c1 | -11 | . | . | . | . | . | .
CCN1CCN(c2ccc(S(=O)(=O)N3CCCCC3)cc2NC(=O)/C=C/c2ccc(OC(F)F)cc2)CC1 | -9 | 52* | -10 | 1 | -3 | 9 | 4
CN(CC(=O)Nc1ccc(F)c(F)c1F)C1CCCCC1 | -7 | 3 | 0 | -2 | 1 | . | .
O=C(NCc1ccco1)OC1CCC12CCC(c1ccccc1)CC2 (stereo not given) | -2 | . | . | . | . | . | .
COc1ccc(NC(=O)N(C)C[C@@H]2OCCCC[C@@H](C)Oc3ccc(NS(C)(=O)=O)cc3C(=O)N([C@H](C)CO)C[C@@H]2C)cc1 | -1 | . | . | . | . | . | .
O=C1C(C2=C(O)c3ccccc3C2=O)=Nc2ccccc21 | 14 | 66* | -13 | 15 | -62 | 99* | 12 | Apaf1 inh interf=>100
CCOc1cccc(-c2nnc3n2N=C(c2ccc(OC)cc2)CS3)c1 | 1 | . | . | . | . | . | .
Oc1c(Br)cc(Br)cc1/C=N/Nc1ccc(Cl)nn1 | -1 | . | 1 | -5 | -1 | . | .
CCCCNC(=O)NC1CCN(CC(=O)Nc2ccc3c(c2)OCCO3)CC1 | -7 | . | . | . | . | . | .
O=C(CSc1nc(=O)n2ccccc2n1)NCc1ccccc1Cl | -13 | 48* | -1 | 0 | -4 | -6 | -1
CN1CCN(CCc2nc3cc(NC(=O)COc4ccccc4)ccc3n2C)CC1 | -4 | 57* | 6 | 0 | 3 | 21 | 3
CCCOc1cc(NCc2ccccc2)c2ncn(C(C)C)c2c1 | 11 | 44* | . | . | -7 | 54* | 22 | Apaf1 inh interf=>100
C#CCOCCOCCOCCNc1nc(N2CCN(C(=O)[C@H](Cc3cc4ccccc4[nH]3)n3cc([C@@H](N)CC(C)C)nn3)CC2)nc(N2CCN(C(=O)[C@H](Cc3cc4ccccc4[nH]3)n3cc([C@@H](N)CC(C)C)nn3)CC2)n1 | . | 71* | 5 | 2 | -1 | 25 | 20
COC[C@@H](O)[C@H]1OCc2cc(OC)ccc2[C@@H]1/C=C/c1ccccc1 | 7 | . | . | . | . | . | .
CCn1c2ccccc2c2cc(NC(=O)COC(=O)c3cc(F)ccc3F)ccc21 | 1 | . | . | . | . | . | .
COc1cc(OC)cc(-c2csc(N3CCC(C(N)=O)CC3)n2)c1 | -9 | . | . | . | . | . | .
CC(=O)OCCCNc1cc(SCc2ccco2)c2nonc2c1[N+](=O)[O-] | 21 | 74* | 27 | 0 | -2 | 0 | -2
O=C(Nc1ccc(N2CCCC2)cc1)C(Cl)c1ccccc1 (stereo not given) | . | 65* | 35* | -4 | 5 | 26 | 3
CC1=CC(=O)C(C2CCCCC2)=C/C1=N\OS(=O)(=O)c1ccccc1 | 13 | . | . | . | . | . | .
CCOc1cc(C2C(C(C)=O)=C(O)C(=O)N2CCc2c[nH]c3ccccc23)ccc1O (stereo not given) | 1 | 49* | 13 | 4 | -4 | 12 | 9
Nc1ccc(Nc2ccccc2)c(Cl)c1 | 4 | 3 | 6 | 7 | 4 | . | .
SMILES | TDP2 inh | Apaf1 inhib | GSTO1 counter | CTSL1 counter | PAD4 FP inh | Apaf-1 inh conf2 | Rh110 interf inh | others
CCN(CC(=O)NCc1cccs1)C(=O)CCCOc1ccc(C(C)(C)C)cc1 | -6 | 42* | . | . | 2 | 34 | 11
Cc1cccc(NC(=O)CSc2nnc(-c3cccnc3)n2Cc2ccco2)c1C | 6 | . | . | . | . | . | .
O=C(Cn1cnc([N+](=O)[O-])c1)Nc1ccc(Cl)cc1Cl | 6 | . | . | . | . | . | .
COc1cccc(/C=N/NC(=O)NC23CC4CC(CC(C4)C2)C3)c1O | . | 40* | 0 | -1 | -7 | 15 | 4
Cc1c(Br)cc(C(=O)O)c(C)c1C | -4 | 4 | 0 | -2 | 3 | . | .
O=C(CSc1ccc(Cl)cc1)NCc1ccncc1 | 5 | 2 | 12 | 2 | -3 | . | .
O=C1/C(=C/Nc2ccc3c(c2)OCO3)CCc2ccccc21 | 3 | 45* | 14 | 0 | 0 | 32 | 5
N#CC1(NC(=O)COc2ccccc2[N+](=O)[O-])CCCCC1 | 4 | 9 | 3 | -1 | 3 | . | .
O=C(NCCc1ccc(F)cc1)c1cc2ccccn2n1 | 0 | . | . | . | . | . | .
CC(=O)N1CCN(C2=Nc3cccc4cccc2c34)CC1 | 6 | 80* | -2 | 3 | -3 | 6 | -1
C=CCN=C1NC(c2ccccc2C(F)(F)F)C(C(=O)OC)=C(C)N1Cc1cccc(C(F)(F)F)c1 (stereo not given) | 1 | . | . | . | . | . | .
CCOC(=O)Cn1cc(CN2C(C(=O)OC)CN(C3CC3)CCS2(=O)=O)nn1 (stereo not given) | 5 | . | . | . | . | . | .
CCCOc1ccc(N2C(=O)CC(N(O)c3ccccc3)C2=O)cc1 (stereo not given) | 10 | 21 | 18 | 1 | -2 | . | .
CC(C)c1ccc(NC(=O)O[C@H]2CC[C@@]34CCCN3C(=O)CCC[C@H]4[C@H]2C)cc1 | -9 | . | . | . | . | . | .
O=c1c(O)c(-c2ccccc2)oc2cc(O)cc(O)c12 | 3 | -8 | . | . | -5 | . | .
CCC(CC)c1nnc(NC(=O)CN2C(=O)c3ccccc3C2=O)s1 | 10 | 87* | 15 | -3 | -5 | 4 | -3
CCOc1cc(NCc2ccccc2)c2ncn(C(C)C)c2c1 | 17 | 42* | . | . | -8 | 54* | 7 | Apaf1 inh interf=>100

Assay outcomes as filed in PubChem.
